Calls of active or inactive are those of the source.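 Rule for the calls, unless noted: active = GFP response above 150% of the DMSO level; inconclusive = fewer than 70 events counted for a yeast strain; inactive = the rest.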
Key:
[1] = RPL19A-GFP modulators, yeast TOR pathway, confirmation, cell-based, S. cerevisiae, flow cytometry, cherry picks, mother/daughter gates (AID 2270;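 active = GFP response below 50% of the DMSO control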); conditions: S. cerevisiae RPL19A-GFP strain, 3 h, at 10 µM, stronger effect = lower value, 100 = same GFP as DMSO wells
[2] = LAP4-GFP expression modulators in yeast, confirmation, cell-based, cherry picks, flow cytometry, mother/daughter gates (AID 2271;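 active = GFP response above 150% of the DMSO control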;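 note: ratio of sample to DMSO plate mean so 100% equals DMSO level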); conditions: S. cerevisiae LAP4-GFP strain, 3 h, at 10 µM, stronger effect = higher value, 100 means same as DMSO control
How it was run: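 Test system: GFP-fusion yeast strain. Medium: synthetic complete (SC) yeast growth medium. Timing: 3 h treatment at 30 °C with rotation. Measured by: GFP by flow cytometry. Control set: positive rapamycin (400 ng/mL), negative DMSO.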

[3] = modulators of MEP2-GFP levels in yeast, confirmation, S. cerevisiae, flow cytometry GFP, cherry picks (AID 2272;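 active = GFP response above 150% of the DMSO control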;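 note: ratio of well signal to plate DMSO mean so 100% equals DMSO level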); conditions: S. cerevisiae MEP2-GFP strain, 3 h, at 10 µM, stronger effect = higher value
[4] = AGP1-GFP expression modulators, hit retest, confirmation, cell-based, flow cytometry, S. cerevisiae, cherry picks (AID 2273);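 note: median GFP channel fluorescence over the whole cell population gate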; conditions: S. cerevisiae AGP1-GFP strain, 3 h, at 10 µM
[5] = modulators of CIT2-GFP expression in yeast, confirmation, S. cerevisiae, GFP fusion, cherry picks, mother/daughter gates (AID 2274); conditions: S. cerevisiae CIT2-GFP strain, flow cytometry, 3 h, at 10 µM, stronger effect = higher value
[6] = measured here: daughter cell gate
[7] = measured here: mother cell gate
[8] = measured here: daughter cell gate response
[9] = measured here: mother cell gate response

Compound | GFP response vs DMSO [1] | GFP response vs DMSO [1, 6] [%] | GFP response vs DMSO [1, 7] [%] | GFP response relative to DMSO [2] | GFP response relative to DMSO [2, 8] [%] | GFP response relative to DMSO [2, 9] [%] | GFP response vs DMSO [3] | GFP response, % of DMSO [4] | GFP response, % of DMSO [5] | GFP response, % of DMSO [5, 6] [%] | GFP response, % of DMSO [5, 7] [%]
CCC(=O)Nc1ccc(NC(=O)c2oc3ccccc3c2C)cc1 | 101% (inactive) | 95 | 96.3 | 99.8% (inactive) | 100 | 101 | 102% (inactive) | 93.9% (inactive) | 103% (inactive) | 99.7 | 102
Cc1cc(C)nc(/N=C(\N)N2CCCCCC2)n1 | 99.3% (inactive) | 100 | 100 | 103% (inactive) | 104 | 102 | 99.5% (inactive) | 99.5% (inactive) | 101% (inactive) | 100 | 100
CN1c2ccsc2/C(=N/Nc2ccc(F)cc2)CS1(=O)=O | 99.2% (inactive) | 99.6 | 99 | 134% (inactive) | 130 | 134 | 114% (inactive) | 103% (inactive) | 109% (inactive) | 108 | 109
c1ccc2oc(SCc3nc4ccccc4s3)nc2c1 | 99% (inactive) | 98.9 | 98.9 | 106% (inactive) | 104 | 106 | 98.3% (inactive) | 95% (inactive) | 99.7% (inactive) | 99.1 | 99.7
O=[N+]([O-])c1cc(C(F)(F)F)ccc1Sc1ccc2ccccc2n1 | 95.8% (inactive) | 97 | 96.4 | 115% (inactive) | 109 | 115 | 102% (inactive) | 97.5% (inactive) | 95% (inactive) | 98.3 | 93.3
CCOc1cc(/C=C2\N=C(C)OC2=O)cc(Br)c1OCCc1ccccc1 | 100% (inactive) | 99.8 | 101 | 102% (inactive) | 95 | 103 | 99.5% (inactive) | 97.3% (inactive) | 92.1% (inactive) | 92.7 | 88.6
Cc1ccc(C)c(N2CCN(C(=O)c3ccccc3Br)CC2)c1 | 105% (inactive) | 102 | 99.5 | 101% (inactive) | 101 | 100 | 109% (inactive) | 98.8% (inactive) | 106% (inactive) | 103 | 105
COc1ccccc1OCC(=O)Sc1ccc(C)cc1 | 95.3% (inactive) | 96.7 | 92.3 | 113% (inactive) | 110 | 113 | 120% (inactive) | 99.3% (inactive) | 97.2% (inactive) | 99.3 | 93.8
O=C(CS(=O)c1ccccc1[N+](=O)[O-])Oc1ccc(Br)cc1 (configuration not stated) | 101% (inactive) | 105 | 96.5 | 168% (active) | 167 | 164 | 101% (inactive) | 107% (inactive) | 98.6% (inactive) | 105 | 91.5
CC(C)c1nnc(NC(=O)c2nc(S(=O)(=O)Cc3ccc(F)cc3)ncc2Cl)s1 | 95.8% (inactive) | 96 | 96.9 | 101% (inactive) | 102 | 99.5 | 99.5% (inactive) | 102% (inactive) | 99.3% (inactive) | 100 | 100
CCOC(=O)CNc1c(-c2ccc(O)cc2)nc2ccccn12 | 98.5% (inactive) | 99.3 | 98 | 100% (inactive) | 104 | 98.4 | 97.2% (inactive) | 104% (inactive) | 101% (inactive) | 103 | 103
Cc1ccc(N2C(=O)C3C4C=CC(CNC(=S)Nc5ccc(Cl)cc5)(O4)C3C2=O)cc1 (configuration not stated) | 102% (inactive) | 101 | 100 | 101% (inactive) | 103 | 102 | 102% (inactive) | 102% (inactive) | 99.1% (inactive) | 98.1 | 97.7
Cc1ccc(NC(=O)CC2SC(=O)N(c3ccccc3)C2=O)cc1 (configuration not stated) | 97.8% (inactive) | 101 | 94.5 | 142% (inactive) | 140 | 143 | 112% (inactive) | 98.9% (inactive) | 102% (inactive) | 104 | 94.5
O=C(COC(=O)/C=C/c1cccs1)Nc1nc(-c2ccccc2)cs1 | 101% (inactive) | 99.9 | 99.7 | 102% (inactive) | 101 | 101 | 105% (inactive) | 93.3% (inactive) | 99.7% (inactive) | 99.1 | 98.5
COc1cc(NC(=O)c2ccc(C)cc2)ccc1NC(=O)c1cc2ccccc2o1 | 95.4% (inactive) | 86 | 85.2 | 95.7% (inactive) | 91 | 91 | 99% (inactive) | 109% (inactive) | 100% (inactive) | 88.4 | 89.5
COc1ccc(-c2nc(NC(=O)c3cc(C(C)(C)C)nn3C)sc2C)cc1 | 98.7% (inactive) | 100 | 99 | 98.9% (inactive) | 101 | 99.5 | 103% (inactive) | 100% (inactive) | 104% (inactive) | 103 | 104
Cc1ccc(N(C(=O)CCCC(=O)Nc2ccccn2)C(C(=O)NC2CCCC2)c2ccc(O)cc2)cc1C (configuration not stated) | 98.4% (inactive) | 99 | 99.8 | 98.7% (inactive) | 98.7 | 98.3 | 117% (inactive) | 111% (inactive) | 111% (inactive) | 108 | 112
COc1ccccc1C(=O)NNC(=O)C(=O)Nc1cccc(Cl)c1C | 106% (inactive) | 111 | 101 | 112% (inactive) | 118 | 109 | 116% (inactive) | 109% (inactive) | 119% (inactive) | 122 | 113
Cc1nn(Cc2ccc(Cl)cc2)c(=O)n1N(C)c1ncc(C(F)(F)F)cc1Cl | 96% (inactive) | 98.1 | 97.2 | 96.7% (inactive) | 97.6 | 95.1 | 96.2% (inactive) | 95.4% (inactive) | 99.7% (inactive) | 101 | 98.5
O=C(CC1SC(=Nc2ccccc2F)N(CCN2CCOCC2)C1=O)Nc1ccc(F)cc1F (configuration not stated) | 96.8% (inactive) | 97.4 | 96.6 | 95.4% (inactive) | 96 | 94 | 102% (inactive) | 97.8% (inactive) | 98.3% (inactive) | 99.1 | 98.5
O=C1C=CC(=O)N1c1ccc(Sc2ccc([N+](=O)[O-])cc2)cc1 | 74% (inactive) | 96.8 | 61.1 | 143% (inactive) | 142 | 124 | 125% (inactive) | 106% (inactive) | 79.7% (inactive) | 90.5 | 63.8
COc1ccc(S(=O)(=O)N2Cc3ccccc3CC2C(=O)O)cc1OC (configuration not stated) | 97% (inactive) | 97 | 97.1 | 98.8% (inactive) | 96.5 | 98.5 | 104% (inactive) | 102% (inactive) | 99.3% (inactive) | 100 | 99.1
Cc1cc(NCCN2CCOCC2)n2ncc(-c3ccccc3)c2n1 | 99.6% (inactive) | 99.8 | 99.4 | 107% (inactive) | 110 | 107 | 103% (inactive) | 89.3% (inactive) | 103% (inactive) | 99.3 | 104
COc1ccc(S(=O)(=O)N2CCC(O)(c3ccc(Cl)cc3)CC2)cc1 | 101% (inactive) | 99.6 | 101 | 97.9% (inactive) | 97.6 | 97.2 | 105% (inactive) | 91.9% (inactive) | 107% (inactive) | 106 | 104
Nc1cccnc1S(=O)(=O)c1cccc(C(F)(F)F)c1 | 97.6% (inactive) | 97.1 | 97.2 | 96.7% (inactive) | 97.6 | 94 | 102% (inactive) | 98.9% (inactive) | 96.9% (inactive) | 99.1 | 93.8
Cc1cc(C)c2sc(NC(=O)C3=COCCO3)nc2c1 | 95.8% (inactive) | 95.5 | 97.9 | 94.2% (inactive) | 95 | 96.5 | 99.5% (inactive) | 92.5% (inactive) | 102% (inactive) | 104 | 101
Cc1ccc(C2=NN(S(C)(=O)=O)C(c3ccc4nccnc4c3)C2)cc1 (configuration not stated) | 98.6% (inactive) | 99.4 | 97.6 | 101% (inactive) | 101 | 99.3 | 100% (inactive) | 96.8% (inactive) | 101% (inactive) | 103 | 99.7
